Measured values as given in ChEMBL document CHEMBL4014320 (J Med Chem, 2017).

Assays:
[1] = biological target: T1, Peroxisome proliferator-activated receptor gamma (Homo sapiens) (UniProt P37231); experiment: Agonist activity at human GAL4 fused PPARgamma-Hinge-LBD expressed in HEK293T cells after 18 hrs by luciferase reporter gene assay relative to rosiglitazone; format: cell-based; conditions: HEK-293T
T1 sequence (whole entry): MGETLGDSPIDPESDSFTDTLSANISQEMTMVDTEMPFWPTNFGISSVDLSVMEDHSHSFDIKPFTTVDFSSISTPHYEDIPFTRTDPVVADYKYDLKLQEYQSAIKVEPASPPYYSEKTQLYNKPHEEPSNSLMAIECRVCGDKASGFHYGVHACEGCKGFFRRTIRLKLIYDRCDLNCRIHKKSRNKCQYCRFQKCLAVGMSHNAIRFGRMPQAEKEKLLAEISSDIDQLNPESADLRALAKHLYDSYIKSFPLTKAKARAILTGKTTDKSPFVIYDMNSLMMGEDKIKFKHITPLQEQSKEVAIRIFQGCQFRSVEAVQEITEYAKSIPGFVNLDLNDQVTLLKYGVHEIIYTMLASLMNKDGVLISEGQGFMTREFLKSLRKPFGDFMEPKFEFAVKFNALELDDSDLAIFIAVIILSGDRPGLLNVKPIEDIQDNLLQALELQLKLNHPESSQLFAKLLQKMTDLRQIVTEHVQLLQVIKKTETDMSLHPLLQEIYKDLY
Procedure, shortened: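 HEK293T cells carried transfected human GAL4-PPARγ-hinge-LBD and a 5× UAS-luciferase reporter. Maximal transcriptional output was normalized to rosiglitazone, taken as 100% transactivation. Points were run in triplicate, with two biological replicates.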

[2] = biological target: T2, Peroxisome proliferator-activated receptor gamma (Homo sapiens, UniProt P37231); experiment: Agonist activity at human GAL4 fused PPARgamma-Hinge-LBD expressed in HEK293T cells after 18 hrs by luciferase reporter gene assay; format: cell-based, HEK-293T
T2 sequence (P37231 whole entry): T1 sequence (whole entry)
Procedure, shortened: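 HEK293T cells were co-transfected with human GAL4-PPARγ-hinge-LBD and a 5× multimerized UAS-luciferase reporter (4.5 μg each) and grown serum-free for 18 h at 37 °C under 5% CO2. After 18 h, luminescence was read. EC50 came from plotting fold change over DMSO; points were run in triplicate, with two biological replicates.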

[3] = test system: Rattus norvegicus; experiment: Antidiabetic activity in Zucker fa/fa rat assessed as decrease in blood glucose levels at 0.3 mg/kg administered via oral gavage for 14 days by oral glucose tolerance test; format: functional; set-up: scale not given: the % may be the effect or the level left

Activity [1] | EC50 [2] | Compound | Activity [3]
27% | 134 nM | O=S(=O)(Nc1cc(Cl)c(Oc2cnc3ccccc3c2)c(Cl)c1)c1ccc(Br)cc1Cl | –
19% | 5810 nM | O=S(=O)(Nc1cc(Cl)c(Oc2cnc3ccccc3c2)c(Cl)c1)c1ccccc1Cl | –
10% | 131 nM | O=S(=O)(Nc1cc(Cl)c(Oc2cnc3ccccc3c2)c(Cl)c1)c1cc(F)c(Br)cc1F | –
– | – | O=S(=O)(Nc1cc(Cl)c(Oc2cnc3ccccc3c2)c(Cl)c1)c1ccc(Cl)cc1Cl [INT131] | 30%
14% | 3310 nM | Cc1cc(C)c(S(=O)(=O)Nc2cc(Cl)c(Oc3cnc4ccccc4c3)c(Cl)c2)c(C)c1 | –
23% | 4290 nM | O=S(=O)(Nc1cc(Cl)c(Oc2cnc3ccccc3c2)c(Cl)c1)c1ccc2ccccc2c1 | –
34% | 94 nM | O=S(=O)(Nc1cc(Cl)c(Oc2cnc3ccccc3c2)c(Cl)c1)c1ccc(Br)cc1C(F)(F)F | –
21% | 4 nM | O=S(=O)(Nc1cc(Cl)c(Oc2cnc3ccccc3c2)c(Cl)c1)c1ccc(Br)cc1OC(F)(F)F | –
9% | 169 nM | O=S(=O)(Nc1cc(Cl)c(Oc2cnc3ccccc3c2)c(Cl)c1)c1ccc(Br)c(F)c1 | –
14% | – | O=S(=O)(Nc1cc(Cl)c(Oc2cnc3ccccc3c2)c(Cl)c1)c1cccs1 | –
2% | – | COc1cccc(C(=O)Nc2cc(Cl)c(Oc3cnc4ccccc4c3)c(Cl)c2)c1 | –
29% | 600 nM | Cc1cc(S(=O)(=O)Nc2cc(Cl)c(Oc3cnc4ccccc4c3)c(Cl)c2)ccc1Br | –
18% | 957 nM | O=S(=O)(Nc1cc(Cl)c(Oc2cnc3ccccc3c2)c(Cl)c1)c1ccc(Br)c(C(F)(F)F)c1 | –
11% | 151 nM | O=S(=O)(Nc1cc(Cl)c(Oc2cnc3ccccc3c2)c(Cl)c1)c1ccc(Br)cc1 | –
13% | 2 nM | O=S(=O)(Nc1cc(Cl)c(Oc2cnc3ccccc3c2)c(Cl)c1)c1ccc(Br)cc1F | –
